Arr AP2 block = blocks beta-arrestin peptide binding to AP2 adaptin; FITC-arrestin peptide / GST-AP2 beads, flow cytometry; AP2 beta2 appendage carries R879A mutation; inhibition, % at 10 µM; 340,000 compounds, 0.31% hits; AID 504490;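 active means inhibition above a set limit, near 3 SD of compounds lacking own fluorescence, cut at about 54% in these data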
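Test system: GST-tagged AP2 beta2-adaptin appendage (R879A) on 4 µm glutathione beads; also added: fluorescein-tagged arrestin peptide at 50 nM final; timing: 12 min plus 1 h, RT; signal: flow cytometry, FL1 (488/535 nm); read-out: percent drop in bead-associated FITC signal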
Lipid droplet = hepatic lipid droplet formation modulation. 240,000 compounds, 0.4% hits. AID 1656. inhibition, % at 6.5 µM. AML12 mouse hepatocytes, oleate lipid droplets, BODIPY imaging;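 active means lipid droplet intensity inhibited by at least 50%, with more than 500 cells counted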
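Test system: AML12 hepatocytes (mouse); reagent: oleate loading, 100 µM; dosing: one dose, 6.5 µM compound; incubation: overnight exposure; signal: fluorescence imaging, 20x objective, two fields per well; read-out basis: % inhibition of corrected integrated BODIPY droplet signal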
M18AAP inhibitor = PfM18AAP enzyme inhibition. recombinant PfM18AAP, H-Glu-NHMec fluorogenic cleavage. inhibition, % at 7.35 µM. 290,000 compounds, 1.2% hits;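 active means inhibition above the campaign mean inhibition over all tested compounds plus 3 SD, cut at about 28% in these data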
m5-HT2A agonist = agonists of mouse serotonin 5-HT2A receptor (HTR2A). activation, % at 7.6 µM. CHO-K1 mHTR2A beta-arrestin complementation, luminescence; percent of 30 µM serotonin response. P35363. 360,000 compounds, 0.66% hits;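 active means activation above a run cutoff, the mean activation of all tested compounds plus 3 SD, cut at about 14% in these data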
NRP1-CendR mod = alters CendR peptide binding to human NRP-1 | O14786 | FAM-RPARPAR peptide binding to NRP-1, fluorescence polarization | 360,000 compounds, 0.85% hits | inhibition, % at 25 µM;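 active means inhibition or corrected inhibition above about 18%, plus a signal ratio from 0.5 to 1.5, limit read from the data, passing the limit was not always enough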
sPLA2-III inh = Blocks human group III sPLA2 activity; Q9NZ20; QFRET BODIPY PC-A2 liposome hydrolysis, fluorescence; inhibition, % at 12.2 µM; 370,000 compounds, 0.56% hits; AID 743126;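 active means inhibition above mean plus 3 SD of compounds lying within the high and low control bounds, cut at about 19% in these data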
Target sequence (Q9NZ20 whole entry, looked up): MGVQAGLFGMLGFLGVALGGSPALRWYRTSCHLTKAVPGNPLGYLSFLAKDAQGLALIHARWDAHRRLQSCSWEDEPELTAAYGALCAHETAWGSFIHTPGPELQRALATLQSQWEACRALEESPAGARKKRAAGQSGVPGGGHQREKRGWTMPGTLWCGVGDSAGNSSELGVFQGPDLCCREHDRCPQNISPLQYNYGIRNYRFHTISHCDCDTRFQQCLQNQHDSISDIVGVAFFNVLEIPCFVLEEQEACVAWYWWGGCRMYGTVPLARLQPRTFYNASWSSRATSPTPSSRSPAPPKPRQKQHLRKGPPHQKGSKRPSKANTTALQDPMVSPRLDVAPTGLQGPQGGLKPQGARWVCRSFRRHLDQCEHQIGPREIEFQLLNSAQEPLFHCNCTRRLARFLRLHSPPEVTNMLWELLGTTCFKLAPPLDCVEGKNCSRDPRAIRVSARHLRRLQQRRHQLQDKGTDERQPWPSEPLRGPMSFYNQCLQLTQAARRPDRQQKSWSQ
OPRM1 ag = activates human mu opioid receptor in HTR2A counterscreen; shares compounds with m5-HT2A agonist; U2OS OPRM1 beta-arrestin PathHunter, luminescence; DMSO 0%, DAMGO 9.3 µM 100%; activation, % at 9.3 µM; 2,300 compounds, 5.3% hits; AID 624380;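 active means mean activation above the mean of DMSO-only wells plus 3 SD, cut at about 0.5% in these data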
HTR2A ag conf = confirmation of mouse HTR2A serotonin receptor agonists; activation, % at 7.6 µM; CHO-K1 PathHunter beta-arrestin recruitment, luminescence; DMSO 0%, 30 µM serotonin 100%; shares compounds with m5-HT2A agonist; 2,300 compounds, 19% hits;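 active means mean activation across triplicates above the hit threshold derived in the original primary screen, cut at about 15% in these data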
Numbers stand for hits; - = inactive; . = not tested or not shown. A selection: hits, their analogues and other compounds. The true share with any hit is near 3.3%.

SMILES | Arr AP2 block | Lipid droplet | M18AAP inhibitor | m5-HT2A agonist | NRP1-CendR mod | sPLA2-III inh | OPRM1 ag | HTR2A ag conf
COc1ccc(NC(=O)c2ccc(NC(=O)c3nc4nc(C)cc(C)n4n3)cc2)cc1 | - | . | . | 15.3 | - | - | - | -
COc1cccc(C(=O)NCCS(=O)(=O)N2CCC(C)CC2)c1 | - | . | . | 14 | - | - | - | -
CC(C)Cc1nnc(NC(=O)c2cc(-c3ccncc3)nc3ccccc23)s1 | - | - | - | 15 | - | - | - | -
O=C(Nc1ccc(OCc2ccccc2)cc1)Nc1nnc([C@H]2C[C@H](O)[C@@H](CO)O2)s1 | . | . | . | - | - | - | . | .
CCOc1ccc(CNC(=O)CS(=O)(=O)Cc2nc(-c3ccc(OC)cc3)oc2C)cc1 | - | - | - | 20 | - | - | - | -
Cn1c(N)c(C(=O)Nc2c(Cl)cccc2Cl)sc1=S | - | - | - | 20 | - | - | - | -
O=C(Nc1ccc(F)cc1)C(c1cc2ccccc2o1)N1CCN(CC(=O)N2CCCC2)CC1 (configuration not stated) | . | . | . | 26.6 | - | - | - | -
O=C(Cn1c(=O)c2cccn2c2cccnc21)N1CCN(c2ccc(Cl)cc2)CC1 | - | - | - | 15 | - | . | - | -
COC(=O)[C@H]1C[C@H](OC(=O)Nc2c(C)noc2C)[C@@]2(O)CN(S(=O)(=O)c3ccc(C)cc3)CC2[C@H]1C(=O)OC (some centres not stated) | . | . | . | 16 | - | - | - | -
Cc1sc2nc(SCc3ccc(C(=O)O)cc3)n(Cc3ccco3)c(=O)c2c1C | - | - | - | 16 | - | - | - | -
Nc1nc(CN2CCN(c3cccc(Cl)c3)CC2)nc(N2CCCc3ccccc32)n1 | - | - | - | 24 | - | - | - | 77
O=C1CCC[C@H]2C[C@H](NCc3ccc(F)cc3)CC[C@]23CCCN13 | . | . | . | . | . | - | . | .
N#Cc1ccc(-c2nc3ccc(Br)cn3c2Cc2ccccc2)cc1 | . | . | . | - | - | - | . | .
CCN(CC)C(=O)C1=C(C)N(Cc2ccccc2)C(=O)C(CC(=O)NCc2ccco2)C1 (configuration not stated) | . | . | . | - | - | - | . | .
COc1ccc(/C=C/C(=O)NCC2COc3ccccc3O2)cc1OC (configuration not stated) | - | - | - | - | - | - | . | .
CNC(=O)c1c(NC(=O)c2ccco2)sc2c1CCCC2 | - | - | - | - | - | - | . | .
O=C(/C=C/c1ccco1)OCC(=O)N1CCCCC1 | - | . | . | - | - | - | . | .
COc1ccccc1N1CCN(C(=O)c2cccc(NC3=NC4CS(=O)(=O)CC4S3)c2)CC1 (configuration not stated) | - | - | - | 24 | - | - | - | -
CC(=O)NCc1ccc2[nH]c(C)cc2c1 | - | - | - | 17 | - | - | - | -
CCc1cc2c(SCc3ccc(C(=O)OC)o3)ncnc2s1 | - | - | - | 14.6 | - | - | - | -
CCCCOP(=O)(c1ccc(N(C)C)cc1)C(O)c1ccc(C(C)C)cc1 (configuration not stated) | - | - | - | - | - | - | . | .
COc1cccc(NC(=O)Nc2nc3ncccn3c2-c2ccc(C)cc2)c1 | . | . | . | . | . | - | . | .
COc1cccc(CC(=O)O[C@@H]2CCC[C@@]3(C(=O)N(Cc4ccccc4)c4ccccc43)[C@H]2NC(=O)CCc2ccccc2)c1 | . | . | . | . | . | - | . | .
CCCCN(C)C(=O)c1sc(=O)n(Cc2cc(Cl)ccc2OC)c1C | . | . | . | 17 | - | - | - | -
COC(=O)[C@]12C[C@H](CC(=O)NCCC(C)C)C(=O)N(Cc3ccc(Cl)cc3Cl)C1=C[C@H](C1CCCC1)O[C@@H]2C | . | . | . | . | . | - | . | .
SMILES | Arr AP2 block | Lipid droplet | M18AAP inhibitor | m5-HT2A agonist | NRP1-CendR mod | sPLA2-III inh | OPRM1 ag | HTR2A ag conf
COc1ccc(CC(=O)OCC(=O)NC2CCCCC2)cc1OC | - | . | . | 20 | - | - | - | -
CCOC(=O)C1CCN(C(=O)CN2C(=O)CSc3ccc(S(=O)(=O)N4CCOCC4)cc32)CC1 | - | - | - | 35 | - | - | - | -
O=C(Nc1c2c(nn1-c1ccccc1)CS(=O)(=O)C2)c1cc2ccccc2o1 | - | - | - | - | - | - | . | .
Cc1ccc(OCC(=O)OCC(=O)NC2CCCC2)cc1C | - | . | . | 15 | - | - | - | -
C=CCN1CC(COCc2ccccc2)OCCS1(=O)=O (configuration not stated) | . | . | . | . | . | - | . | .
Cc1nc(SCC(=O)N(CC(C)C)C2CCS(=O)(=O)C2)c(C#N)c(C)c1C (configuration not stated) | - | . | . | - | - | - | . | .
CCOC(=O)/C(C#N)=C\c1ccc2c(c1)OCO2 | - | . | - | - | - | - | . | .
O=S(=O)(Nc1ncccn1)c1ccc(Cl)cc1 | - | - | - | - | - | - | . | .
NC(=S)NNC(=O)c1cccc(Br)c1 | . | - | - | . | . | . | . | .
CN1CCCCC(NC(=O)c2ccc(F)cc2)C1=O (configuration not stated) | . | . | . | . | . | - | . | .
Cc1nnc(SCC(=O)Nc2cc(Cl)ccc2Cl)n1CC1CCCO1 (configuration not stated) | - | - | - | 17 | - | - | - | -
O=C(CN1CCCCCC1)Nc1cc(C(F)(F)F)ccc1Cl | - | - | - | - | - | - | . | .
Cc1ccccc1NC(=O)C1CC(=O)N(c2ccc3c4c(cccc24)CC3)C1 (configuration not stated) | - | . | - | - | - | - | . | .
Cc1cc2cc(CCNC(=O)CCc3ccccc3)c(=O)[nH]c2cc1C | - | - | - | 22 | - | - | - | -
CC(=O)c1sc(NC(=O)c2cc(S(=O)(=O)N3CCOCC3)ccc2F)nc1C | - | . | . | 15 | - | - | - | -
CC(C)(C)C(=O)c1c(N)[nH]c(C(=O)c2ccccc2)c1-c1ccc(Cl)cc1Cl | . | . | . | 16 | - | - | - | -
COc1ccc2c(CC(=O)OCC(=O)N3CCc4ccccc43)coc2c1 | - | - | - | 16 | - | - | - | -
Cc1c(C(=O)Nc2ccc(-c3nnc4n3CCCCC4)cc2)oc2ccc(Br)cc12 | - | - | - | 18.4 | - | - | - | -
CN(c1ccccc1)S(=O)(=O)c1ccc(C(=O)N2CCN(c3ccccc3)CC2)cc1 | . | . | . | - | - | - | . | .
CCOC(=O)CSc1nc2sc3c(c2c(=O)n1CC)CC(C)(C)OC3 | - | . | - | 23 | - | - | - | -
COC(=O)[C@]12C[C@H](CC(=O)NCC3CCCCC3)C(=O)N(Cc3ccc4c(c3)OCO4)C1=C[C@H](C(C)C)O[C@@H]2C1CC1 | . | . | . | . | . | - | . | .
COc1c(C(C)(C)C)cc(S(=O)(=O)N2c3ccccc3C[C@H]2C)cc1C(C)(C)C | . | . | . | . | . | - | . | .
COc1ccccc1CN(C)C(=O)CN1CCN(C(=O)c2cccs2)CC1 | - | . | . | 16.8 | - | - | - | 27.3
COc1cc2c3nnc(-c4ccc(F)cc4)c-3cn(Cc3ccccc3)c2cc1OC | - | - | - | 25 | - | - | - | -
